Assay results: ChEMBL document CHEMBL1154162, “Synthesis and structure-activity relationships of 2-(1,4'-bipiperidin-1'-yl)thiazolopyridine as H3 receptor antagonists” (Bioorg Med Chem Lett, 2009)
pKi: −log10 of the molar value. One block for each compound: values may come before it.

Tests used:
Histamine H3 receptor [1] = biological target: Histamine H3 receptor (Homo sapiens, UniProt Q9Y5N1); assay: Displacement of [3H]N-alpha-methylhistamine from human recombinant histamine H3 receptor expressed in HEK293 cells; type: cell-based
hERG (KCNH2) = hERG (KCNH2) (Homo sapiens, UniProt Q12809); assay: in vitro
Histamine H3 receptor [2] = biological target: Histamine H3 receptor (Mus musculus, UniProt P58406); assay: Displacement of [3H]N-alpha-methylhistamine from mouse brain histamine H3 receptor
Mus musculus [3] = assay: Ex vivo displacement of [3H]N-alpha-methylhistamine from histamine H3 receptor in ICR mouse at 10 mg/kg, po by receptor occupancy assay relative to control; type: functional
Procedure, shortened: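 ICR mice dosed orally at 10 mg/kg. Cortex dissected 4 h after dosing and homogenized in ice-cold 50 mM Na2HPO4–KH2PO4 buffer pH 6.8, then frozen at −80 °C for at least 12 h. Protein measured by BCA. Incubation 30 min at room temperature, in quadruplicate. Stopped by filtration on PEI-presoaked GF/B plates and counted. Specific binding calculated as total minus nonspecific.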

[4] = AUC (0 to 24 hrs) in monkey at 3 mg/kg, po; type: ADME, organism-based, Macaca mulatta; parameters: time < 24 hr, dose 3 mg/kg, route oral; conditions: rhesus monkey, plasma
Procedure, shortened: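 Monkeys dosed orally at 3 mg/kg. AUC calculated over 0–24 h.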

[5] = Cmax in rat; type: ADME, organism-based; conditions: in vivo
Procedure, shortened: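 Rats dosed orally at 10 mg/kg. Cmax taken from the plasma profile.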

[6] = Cmax in monkey; type: ADME, organism-based, Macaca mulatta; conditions: rhesus monkey, in vivo
Procedure, shortened: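 Monkeys dosed orally at 3 mg/kg. Cmax taken from the plasma profile.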

in vivo [7] = conditions: rat, plasma, po, 10 mg/kg
in vivo [8] = conditions: ICR, mouse, brain/plasma, po, 30 mg/kg
Mus musculus [9] = assay: Ex vivo displacement of [3H]N-alpha-methylhistamine from histamine H3 receptor in ICR mouse at 10 mg/kg, po by receptor occupancy assay relative to control
Histamine H3 receptor [10] = biological target: Histamine H3 receptor (Cavia porcellus, UniProt Q9JI35); assay: Antagonist activity at guinea pig jejunum histamine H3 receptor by electric field stimulation assay; type: functional, tissue-based; conditions: read-out: pA2 (converted)
Histamine H3 receptor (Cavia porcellus, UniProt Q9JI35), sequence (Q9JI35 whole entry): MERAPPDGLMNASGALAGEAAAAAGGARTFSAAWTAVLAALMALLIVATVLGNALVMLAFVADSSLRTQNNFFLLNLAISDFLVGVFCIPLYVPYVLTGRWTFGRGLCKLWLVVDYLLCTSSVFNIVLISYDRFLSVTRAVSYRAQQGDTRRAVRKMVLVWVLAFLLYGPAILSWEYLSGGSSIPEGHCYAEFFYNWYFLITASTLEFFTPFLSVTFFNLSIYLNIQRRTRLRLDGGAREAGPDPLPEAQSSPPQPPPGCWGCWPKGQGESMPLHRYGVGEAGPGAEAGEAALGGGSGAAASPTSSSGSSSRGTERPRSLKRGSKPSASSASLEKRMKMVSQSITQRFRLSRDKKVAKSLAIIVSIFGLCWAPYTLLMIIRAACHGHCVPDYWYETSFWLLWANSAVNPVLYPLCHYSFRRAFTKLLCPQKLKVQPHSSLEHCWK

Histamine H3 receptor (Mus musculus, UniProt P58406), sequence (P58406 whole entry): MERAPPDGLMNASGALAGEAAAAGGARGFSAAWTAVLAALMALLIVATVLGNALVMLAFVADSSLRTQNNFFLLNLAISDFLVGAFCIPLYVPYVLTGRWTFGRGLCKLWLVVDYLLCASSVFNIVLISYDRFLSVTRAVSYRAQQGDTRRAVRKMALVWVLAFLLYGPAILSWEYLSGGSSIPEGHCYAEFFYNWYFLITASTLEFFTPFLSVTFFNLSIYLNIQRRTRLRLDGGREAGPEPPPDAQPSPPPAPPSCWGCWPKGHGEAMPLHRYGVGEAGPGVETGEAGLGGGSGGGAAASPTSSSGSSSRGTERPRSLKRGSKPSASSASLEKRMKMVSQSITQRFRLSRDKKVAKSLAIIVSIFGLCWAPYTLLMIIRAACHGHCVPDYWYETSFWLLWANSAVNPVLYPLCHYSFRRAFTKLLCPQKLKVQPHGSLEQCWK
hERG (KCNH2), sequence (Q12809 whole entry): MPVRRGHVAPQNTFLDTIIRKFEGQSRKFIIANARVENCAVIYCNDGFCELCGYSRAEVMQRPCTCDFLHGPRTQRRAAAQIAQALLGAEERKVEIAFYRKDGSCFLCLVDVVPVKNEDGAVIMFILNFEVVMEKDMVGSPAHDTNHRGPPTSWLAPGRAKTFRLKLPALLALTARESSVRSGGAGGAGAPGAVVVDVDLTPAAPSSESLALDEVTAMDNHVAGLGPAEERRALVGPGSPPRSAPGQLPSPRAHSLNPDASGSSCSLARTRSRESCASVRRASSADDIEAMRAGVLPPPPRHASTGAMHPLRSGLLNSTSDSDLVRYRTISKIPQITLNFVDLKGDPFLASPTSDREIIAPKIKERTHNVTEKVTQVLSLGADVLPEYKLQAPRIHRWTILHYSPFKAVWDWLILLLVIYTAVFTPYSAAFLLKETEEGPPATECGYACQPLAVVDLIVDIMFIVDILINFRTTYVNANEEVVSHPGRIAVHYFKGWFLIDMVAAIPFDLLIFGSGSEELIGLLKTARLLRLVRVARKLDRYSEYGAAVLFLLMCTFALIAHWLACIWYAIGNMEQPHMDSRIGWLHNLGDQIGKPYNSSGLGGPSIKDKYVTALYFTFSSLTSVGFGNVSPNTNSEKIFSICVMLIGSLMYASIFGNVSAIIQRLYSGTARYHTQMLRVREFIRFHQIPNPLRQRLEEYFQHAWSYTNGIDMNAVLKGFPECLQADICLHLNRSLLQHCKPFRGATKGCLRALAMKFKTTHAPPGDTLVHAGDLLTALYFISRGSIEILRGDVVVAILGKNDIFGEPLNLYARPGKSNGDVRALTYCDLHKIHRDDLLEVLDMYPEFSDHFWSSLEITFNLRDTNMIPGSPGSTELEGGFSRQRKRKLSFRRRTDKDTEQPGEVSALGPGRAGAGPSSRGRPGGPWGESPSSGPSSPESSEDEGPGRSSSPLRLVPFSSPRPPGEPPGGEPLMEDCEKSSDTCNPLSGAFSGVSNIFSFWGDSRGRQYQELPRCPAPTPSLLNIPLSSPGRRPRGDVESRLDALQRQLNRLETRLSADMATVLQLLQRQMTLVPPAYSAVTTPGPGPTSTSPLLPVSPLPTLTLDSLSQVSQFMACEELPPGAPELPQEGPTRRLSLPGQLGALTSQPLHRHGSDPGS
Histamine H3 receptor (Homo sapiens, UniProt Q9Y5N1), sequence (Q9Y5N1 whole entry): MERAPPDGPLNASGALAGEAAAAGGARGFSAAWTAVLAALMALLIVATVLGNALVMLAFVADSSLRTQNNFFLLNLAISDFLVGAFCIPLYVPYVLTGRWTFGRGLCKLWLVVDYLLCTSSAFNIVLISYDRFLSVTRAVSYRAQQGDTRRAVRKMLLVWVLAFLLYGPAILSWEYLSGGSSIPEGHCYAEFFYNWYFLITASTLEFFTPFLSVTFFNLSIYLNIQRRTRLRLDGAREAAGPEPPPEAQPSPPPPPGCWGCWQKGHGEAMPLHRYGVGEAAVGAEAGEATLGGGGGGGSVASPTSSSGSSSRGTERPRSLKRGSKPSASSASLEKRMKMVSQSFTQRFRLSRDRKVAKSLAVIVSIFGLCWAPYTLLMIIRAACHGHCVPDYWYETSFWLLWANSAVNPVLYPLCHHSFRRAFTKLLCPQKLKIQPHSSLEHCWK

SMILES: Clc1ccc2nc(N3CCC(N4CCCCC4)CC3)sc2n1
pKi (Histamine H3 receptor [1]): 5.77

SMILES: COc1cc(-c2cnc3nc(N4CCC(N5CCCCC5)CC4)sc3c2)ccn1
inhibition at 10 µM (hERG (KCNH2)): 98%

SMILES: Nc1cnc(-c2cnc3nc(N4CCC(N5CCCCC5)CC4)sc3c2)cn1
inhibition at 10 µM (hERG (KCNH2)): 20%

SMILES: Fc1cc(-c2cc3sc(N4CCC(N5CCCCC5)CC4)nc3cn2)ccn1
inhibition at 10 µM (hERG (KCNH2)): 85%

SMILES: COc1cc(-c2cc3sc(N4CCC(N5CCCCC5)CC4)nc3cn2)ccn1
inhibition at 10 µM (hERG (KCNH2)): 91%

SMILES: Brc1cnc2nc(N3CCC(N4CCCCC4)CC3)sc2c1
pKi (Histamine H3 receptor [1]): 6.85

SMILES: Nc1ccc(-c2cnc3nc(N4CCC(N5CCCCC5)CC4)sc3c2)cn1
Activity (Mus musculus [3]): 3%

SMILES: Clc1cc2sc(N3CCC(N4CCCCC4)CC3)nc2cn1
pKi (Histamine H3 receptor [2]): 7.12 | AUC(0-t) at 6 h (in vivo [7]): 56 ng·h/mL | Kp at 96 h (in vivo [8]): 4.52 | inhibition at 10 µM (hERG (KCNH2)): 59% | Activity (Mus musculus [9]): 80%

SMILES: c1ncc(-c2cnc3nc(N4CCC(N5CCCCC5)CC4)sc3c2)cn1
pKi (Histamine H3 receptor [2]): 7.18 | Activity (Mus musculus [3]): 0% | inhibition at 10 µM (hERG (KCNH2)): 30%

SMILES: CCCN1CCN(c2nc3cnccc3s2)CC1
Kb (Histamine H3 receptor [10]): 56.2 nM

SMILES: Nc1cnc2nc(N3CCC(N4CCCCC4)CC3)sc2c1
pKi (Histamine H3 receptor [1]): 7.10

SMILES: Clc1cnc2nc(N3CCC(N4CCCCC4)CC3)sc2c1
pKi (Histamine H3 receptor [1]): 6.90

SMILES: Fc1ncccc1-c1cc2sc(N3CCC(N4CCCCC4)CC3)nc2cn1
inhibition at 10 µM (hERG (KCNH2)): 88%

SMILES: c1cnc2nc(N3CCC(N4CCCCC4)CC3)sc2c1
pKi (Histamine H3 receptor [1]): 6.86

SMILES: N#Cc1cnc2nc(N3CCC(N4CCCCC4)CC3)sc2c1
pKi (Histamine H3 receptor [1]): 7.44

SMILES: N#Cc1cc(-c2cnc3nc(N4CCC(N5CCCCC5)CC4)sc3c2)ccc1F
AUC(0-t) at 6 h (in vivo [7]): 339 ng·h/mL

Further lines, with some results ahead:

pKi (Histamine H3 receptor [1]): 6.90
SMILES: N#Cc1ccc(-c2cc3sc(N4CCC(N5CCCCC5)CC4)nc3cn2)cc1

pKi (Histamine H3 receptor [1]): 6.85
SMILES: COc1cccc(-c2cnc3nc(N4CCC(N5CCCCC5)CC4)sc3c2)c1

pKi (Histamine H3 receptor [1]): 7.48
SMILES: CC(=O)c1cccc(-c2cnc3nc(N4CCC(N5CCCCC5)CC4)sc3c2)c1

pKi (Histamine H3 receptor [1]): 7.28
SMILES: CC(=O)Nc1cc2sc(N3CCC(N4CCCCC4)CC3)nc2cn1

pKi (Histamine H3 receptor [2]): 7.70
SMILES: CC(=O)Nc1ccc(-c2cnc3nc(N4CCC(N5CCCCC5)CC4)sc3c2)cn1
Activity (Mus musculus [3]): 45% | inhibition at 10 µM (hERG (KCNH2)): 20%

pKi (Histamine H3 receptor [1]): 7.10
SMILES: CC(=O)c1cccc(-c2cc3sc(N4CCC(N5CCCCC5)CC4)nc3cn2)c1

pKi (Histamine H3 receptor [1]): 7.51
SMILES: CC(=O)Nc1cnc2nc(N3CCC(N4CCCCC4)CC3)sc2c1

pKi (Histamine H3 receptor [1]): 6.89
SMILES: c1cc2sc(N3CCC(N4CCCCC4)CC3)nc2cn1

pKi (Histamine H3 receptor [1]): 6.64
SMILES: COc1cccc(-c2cc3sc(N4CCC(N5CCCCC5)CC4)nc3cn2)c1

pKi (Histamine H3 receptor [1]): 6.67
SMILES: Oc1ccc(-c2cc3sc(N4CCC(N5CCCCC5)CC4)nc3cn2)cc1

pKi (Histamine H3 receptor [2]): 7.05 | AUC(0-t) at 24 h [4]: 624 ng·h/mL | Cmax [5]: 234 ng/mL | Cmax [6]: 33 ng/mL | AUC(0-t) at 6 h (in vivo [7]): 1070 ng·h/mL
SMILES: Fc1ccc(-c2cc3sc(N4CCC(N5CCCCC5)CC4)nc3cn2)cn1
Activity (Mus musculus [3]): 95%

pKi (Histamine H3 receptor [1]): 7.34
SMILES: N#Cc1cc(-c2cc3sc(N4CCC(N5CCCCC5)CC4)nc3cn2)ccc1F

pKi (Histamine H3 receptor [1]): 7.14
SMILES: Nc1cc2sc(N3CCC(N4CCCCC4)CC3)nc2cn1

pKi (Histamine H3 receptor [1]): 7.46
SMILES: N#Cc1cc2sc(N3CCC(N4CCCCC4)CC3)nc2cn1

pKi (Histamine H3 receptor [2]): 7.70
SMILES: Oc1ccc(-c2cc3sc(N4CCC(N5CCCCC5)CC4)nc3cn2)cn1
Activity (Mus musculus [3]): 1%

pKi (Histamine H3 receptor [1]): 7.23
SMILES: Oc1ccc(-c2cnc3nc(N4CCC(N5CCCCC5)CC4)sc3c2)cc1
